# Measurements from different studies.
# Each line is one published result; the experiments were not run side by side.
# SLC6A4: Sodium-dependent serotonin transporter (SLC6A4, Homo sapiens, UniProt P31645)
# rep papain-like protease: Replicase polyprotein 1ab, papain-like protease (rep, Porcine epidemic diarrhea virus, UniProt P0C6Y4)
# rep main protease: Replicase polyprotein 1ab, main protease (rep, Porcine epidemic diarrhea virus, UniProt P0C6Y4)
SMILES,target,test,system,conditions,measurement,value
C1=C/COCc2cc(ccc2OCCN2CCCC2)Nc2nccc(n2)-c2cccc(c2)COC/1,"Serine/threonine-protein kinase Nek2 (NEK2, Homo sapiens, UniProt P51955)",binding,,0.1 µM,remaining binding,75%
CCOC(=O)[C@@]12C[C@@H]1[C@@H](n1cnc3c(Nc4ccccc4)nc(C#Cc4ccc(Cl)s4)nc31)[C@H](O)[C@@H]2O,SLC6A4,"ligand displacement, radioligand",,10 µM,inhibition,20%
O=C(NCc1cc(O)c(O)c(Br)c1)c1cccc(C(F)(F)F)c1,rep papain-like protease,"enzyme activity, inhibitor, FRET",,10 µM,inhibition,102%
CCCCC[C@H](O)/C=C/[C@H]1[C@H](O)CC(=O)[C@@H]1C/C=C\CCCC(=O)O,"Prostaglandin E2 receptor EP1 subtype (PTGER1, Homo sapiens, UniProt P34995)","inositol phosphate, agonist, TR-FRET",AD293,1 h,Emax,99.9%
CCOC(=O)[C@@]12C[C@@H]1[C@@H](n1cnc3c(NCCCCCCc4ccccc4)nc(I)nc31)[C@H](O)[C@@H]2O,SLC6A4,"ligand displacement, radioligand",,10 µM,inhibition,68%
CCCCC(=O)Nc1ccc(-c2ccc3ncn(CCC)c(=O)c3c2)cn1,"BDNF/NT-3 growth factors receptor (NTRK2, Homo sapiens, UniProt Q16620)","binding, competition with immobilised ligand",,0.5 µM,remaining binding,100%
COc1cc(CNC(=O)CC(c2ccc(Cl)cc2)C(C)C)cc(Br)c1OC (stereo not drawn),rep main protease,"enzyme activity, inhibitor, FRET",,10 µM,inhibition,33%
COc1cc(-c2cc(C(C)=O)n3ccccc23)cc(OC)c1Cn1ccnc1,"Bromodomain adjacent to zinc finger domain protein 2B, bromodomain (BAZ2B, Homo sapiens, UniProt Q9UIF8)","thermal stability, DSF",,,ΔTm,1.6 °C
COc1cc(CNC(=O)c2ccc(N(C)C)cc2)cc(Br)c1OC,rep main protease,"enzyme activity, inhibitor, FRET",,10 µM,inhibition,32.3%
CCOC(=O)[C@@]12C[C@@H]1[C@@H](n1cnc3c(NCc4cccc(Cl)c4)nc(C#Cc4ccc(Cl)s4)nc31)[C@H](O)[C@@H]2O,SLC6A4,"ligand displacement, radioligand",,10 µM,inhibition,13%
COc1ccc(CNC(=O)c2ccc(Br)cc2)cc1OC,rep main protease,"enzyme activity, inhibitor, FRET",,10 µM,inhibition,60.4%
CCOC(=O)[C@@]12C[C@@H]1[C@@H](n1cnc3c(NCCCCCc4ccccc4)nc(C#Cc4ccccc4)nc31)[C@H](O)[C@@H]2O,SLC6A4,"ligand displacement, radioligand",,"10 µM, cell membranes",inhibition,27%
O=C(NCc1cc(O)c(O)c(Br)c1)c1ccc2ccccc2c1,rep papain-like protease,"enzyme activity, inhibitor, FRET",,10 µM,inhibition,19.4%
O[C@@H]1[C@H](O)[C@@H]2C[C@@H]2[C@H]1n1cnc2c(NCCC3CC3)ncnc21,SLC6A4,"ligand displacement, radioligand",,"10 µM, cell membranes",inhibition,14%
Cc1cc(O)c(-c2ccc([C@@H](C)CN(C)C)cc2)c2c1[nH]c(=O)c1sccc12,"Calcium/calmodulin-dependent protein kinase type 1D (CAMK1D, Homo sapiens, UniProt Q8IU85)","cell-free assay, inhibitor",,"0.1 µM, lysate",inhibition,-8.71%
